# Measured values collected from several papers.
# Compare with care: the assays were run in different laboratories.
# PDE4D: 3',5'-cyclic-AMP phosphodiesterase 4D (PDE4D, Homo sapiens, UniProt Q08499)
# MAK: Serine/threonine-protein kinase MAK (MAK, Homo sapiens, UniProt P20794)
# MTNR1B: Melatonin receptor type 1B (MTNR1B, Homo sapiens, UniProt P49286)
Compound,target,assay,test system,conditions,measurement,value
COc1ncccc1-c1cnn2ccc(N3CCN(C(=O)OC(C)C)CC3)nc12,"Non-receptor tyrosine-protein kinase TNK1 (TNK1, Homo sapiens, UniProt Q13470)","binding, competition with immobilised ligand",,1 µM,remaining binding,100%
CC(C)=CCc1cc(-c2coc3cc(O)cc(O)c3c2=O)cc(O)c1O,PDE4D,"enzyme activity, inhibitor, radiometric",,50 µM,inhibition,100%
Nc1ncc(-c2nc(N3CCOCC3)nc(N3CCOCC3)n2)c(C(F)F)n1,MAK,"binding, competition with immobilised ligand",,10 µM,remaining binding,100%
COc1ccc2[nH]cc(CCNC(=O)CI)c2c1,MTNR1B,"cAMP, agonist, TR-FRET",CHO-K1,20 min,Emax,103%
CC(=O)O[C@H]1C[C@H]2[C@@H]([C@H](OC(C)=O)C[C@@H]3CC(NCCCNc4ccnc5cc(Cl)ccc45)CC[C@@]32C)[C@@H]2CC[C@H]([C@H](C)CCCNCCCNc3ccnc4cc(Cl)ccc34)[C@@]12C (mixture of isomers),"Botulinum neurotoxin type A, protease (Clostridium botulinum, UniProt P0DPI0)","enzyme activity, inhibitor",,10 µM,inhibition,99%
COc1ccc2cccc(C(CO)CNC(=O)CF)c2c1 (stereo not shown),MTNR1B,"cAMP, agonist, TR-FRET",CHO-K1,20 min,Emax,93%
Cc1nn(C)cc1-c1nc2c(N3CCN(Cc4ccc(Cl)cc4)CC3)c(Cl)cnc2[nH]1,MAK,"binding, competition with immobilised ligand",,1 µM,remaining binding,85%
O=C1C[C@@H]2OCC=C3CN4CC[C@]56c7ccccc7N1[C@H]5[C@H]2[C@H]3C[C@H]46,"Cyclin-dependent kinase 7, with cyclin H (CDK7, Homo sapiens, UniProt P50613)","enzyme activity, inhibitor, ADP detection",,10 µM,inhibition,38.1%
CN[C@@H](C)[C@H](O)c1ccccc1,PDE4D,"enzyme activity, inhibitor, radiometric",,50 µM,inhibition,-7.03%
CN[C@]1(c2ccccc2Cl)CCCCC1=O,"Mitogen-activated protein kinase 1 (MAPK1, Homo sapiens, UniProt P28482)","enzyme activity, inhibitor",,30 µM,inhibition,-3%
